# Experimental data taken from ChEMBL document CHEMBL4251665, “Ca2+-Signal Transduction Inhibitors, Kujiol A and Kujigamberol B, Isolated from Kuji Amber Using a Mutant Yeast” (J Nat Prod, 2018).
# The source made the active and inactive calls. The calls are words filed in the database; no cut-off is given here.
# How the values were obtained:
# Saccharomyces cerevisiae = experiment: Inhibition of calcium signal transduction pathway in Saccharomyces cerevisiae YNS17 assessed as growth restoration; assay type: functional, organism-based
# Summary of the method: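 Mutant S. cerevisiae YNS17 plate assay. Samples dissolved in MeOH and spotted on plates; growth-restored zones scored over 0.5 to 0.13 μg/spot. Positive control: FK506 at 2.5 ng/spot.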
# [1] = target: T1, Glycogen synthase kinase-3 beta (Homo sapiens, UniProt P49841); experiment: Inhibition of human GSK-3beta using peptide substrate
# Homo sapiens [2] = species on record: Homo sapiens; experiment: Inhibition of calcineurin (unknown origin) using DLDVPIPGRFDRRVpSVAAE as substrate by malachite green based colorimetric method
# HL-60 = experiment: Cytotoxicity against human HL60 cells after 48 hrs by MTT assay; assay type: cell-based; details: HL-60, 48 h
# Summary of the method: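 HL60 cells grown in RPMI 1640 with 10% heat-inactivated FBS and penicillin (50 units/mL)–streptomycin (50 μg/mL). Exposed to samples for 48 h at 37 °C, humidified, 5% CO2. Viability read by MTT assay; IC50 derived.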
# WI-38 = experiment: Cytotoxicity against human WI38 cells after 48 hrs by MTT assay; assay type: cell-based; details: WI-38, 48 h
# Summary of the method: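 WI-38 human diploid lung fibroblasts cultured in DMEM at 5 × 10^3 cells/well, then tested for cytotoxicity.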
# [3] = target: T1, Glycogen synthase kinase-3 beta; experiment: Inhibition of human GSK-3beta at 200 uM using peptide substrate
# Target sequence in this assay (P49841 whole entry, looked up): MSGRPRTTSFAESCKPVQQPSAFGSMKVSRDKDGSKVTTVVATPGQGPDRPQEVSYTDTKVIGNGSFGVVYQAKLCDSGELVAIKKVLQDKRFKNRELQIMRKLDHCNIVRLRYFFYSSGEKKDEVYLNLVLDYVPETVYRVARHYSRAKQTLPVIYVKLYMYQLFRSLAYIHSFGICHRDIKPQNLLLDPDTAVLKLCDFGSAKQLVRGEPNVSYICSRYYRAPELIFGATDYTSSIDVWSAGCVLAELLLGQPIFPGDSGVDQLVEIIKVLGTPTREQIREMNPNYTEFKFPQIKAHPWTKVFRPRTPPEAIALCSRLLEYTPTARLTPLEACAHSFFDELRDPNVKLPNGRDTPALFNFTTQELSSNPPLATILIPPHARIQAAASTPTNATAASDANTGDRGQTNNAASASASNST
# Homo sapiens [4] = species on record: Homo sapiens; experiment: Inhibition of calcineurin (unknown origin) at 200 uM using DLDVPIPGRFDRRVpSVAAE as substrate by malachite green based colorimetric method
IC50 [1] [µM],inhibition [1],inhibition (Homo sapiens [2]),inhibition [3],inhibition (Homo sapiens [4]),Compound,inhibition (Saccharomyces cerevisiae),IC50 (HL-60) [µM],IC50 (WI-38) [µM]
178,Dose-dependent effect,Dose-dependent effect,–,–,Cc1ccc2c(c1)CC[C@H]1[C@@](C)(CO)CCC[C@]21C,Dose-dependent effect,7.1,> 50
–,–,–,–,–,Cc1ccc2c(c1CCC(C)C)CCC[C@]2(C)CO [KUJIGAMBEROL],–,–,> 50
–,–,–,inactive,inactive,Cc1ccc2c(c1CCC(C)(C)O)CCCC2(C)C,Dose-dependent effect,41.7,> 50
